# Test results from ChEMBL document CHEMBL1795206, “Selective non zinc binding inhibitors of MMP13” (Bioorg Med Chem Lett, 2011).
# Tests used:
# [1] = Chemical stability of the compound assessed as half life at pH 4 to 10; type: physicochemical; conditions: buffer
# [2] = Photolytic stability of the compound in phosphate buffer at pH 7 up to 4 hrs by LC-UV-MS analysis; type: physicochemical; conditions: pH 7, 4 h
# [3] = Intrinsic clearance in human liver microsomes; type: ADME, Microsome
# [4] = Intrinsic clearance in Sprague-Dawley rat hepatocytes measured per 10^6 cells; type: ADME, cell-based, Liver, Hepatocyte
# [5] = Clearance in rat at 2 mg/kg, iv; type: ADME, organism-based; parameters: dose 2 mg/kg, route intravenous; conditions: in vivo
# Summary of the method: (§1)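 Rats dosed intravenously at 2 mg/kg, n = 2 animals. Clearance is reported in ml/min/kg, half-life in h and steady-state volume of distribution in l/kg.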
# [6] = Half life in rat at 2 mg/kg, iv; type: ADME, organism-based; parameters: dose 2 mg/kg, route intravenous; conditions: in vivo; summary of the method: as §1
# [7] = Volume of distribution at steady state in rat at 2 mg/kg, iv; type: ADME, organism-based; parameters: dose 2 mg/kg, route intravenous; conditions: in vivo, read-out: Vdss; summary of the method: as §1
Compound,half-life [1],Stability [2],also measured
O=C(NCc1ccncc1)c1ccc(Oc2ccc(C#C[C@]3(O)CN4CCC3CC4)cc2)cc1,> 41.7 days,Stable,
Cc1ccc(Oc2ccc(C(=O)NCC3CCCCC3)cc2)cc1,> 41.7 days,,
Cc1ccc(Oc2ccc(C(=O)NCCCN(C)C)cc2)cc1,> 41.7 days,Stable,
O=C(NCc1ccncc1)c1ccc(OCCc2ccccc2)cc1,> 41.7 days,Stable,
O=C(NCc1ccncc1)c1ccc(Oc2ccc(C#C[C@@]3(O)CN4CCC3CC4)cc2)cc1,> 41.7 days,Stable,
O=C(NCc1ccncn1)c1ccc(Oc2ccc(C#C[C@]3(O)CN4CCC3CC4)cc2)cc1,> 41.7 days,Stable,microsomal CLint [3]: < 2 µL/min/mg; hepatocyte CLint [4]: 3 µL/min/1e6 cells; clearance [5]: 17 mL/min/kg; half-life [6]: 0.1 days; Vd [7]: 2.4 L/kg
O=C(NCc1ccncn1)c1ccc(Oc2ccc(C#C[C@@]3(O)CN4CCC3CC4)cc2)cc1,> 41.7 days,Stable,
O=C(NCc1ccncn1)c1ccc(Oc2ccc(CCC3(O)CN4CCC3CC4)cc2)cc1 (stereo not given),> 41.7 days,Stable,
O=C(NCc1ccncn1)c1ccc(Oc2ccc(/C=C/C3(O)CN4CCC3CC4)cc2)cc1 (stereo not given),> 41.7 days,Stable,
COC1(C#Cc2ccc(Oc3ccc(C(=O)NCc4ccncn4)cc3)cc2)CN2CCC1CC2 (stereo not given),> 41.7 days,Stable,
O=C(NCc1ccncn1)c1ccc(Oc2ccc(/C=C/C3=CN4CCC3CC4)cc2)cc1,> 41.7 days,Stable,
O=C(NCc1ccncc1)c1ccc(Oc2ccc(C#CC3(O)CN4CCC3CC4)cc2)cc1 (racemic),> 41.7 days,Stable,

# Now from value to compound, other results behind:
half-life [1],Stability [2],Compound,also measured
> 41.7 days,,Cc1ccc(Oc2ccc(C(=O)NCc3ccncc3)cc2)cc1,
> 41.7 days,Stable,O=C(NCc1ccncc1)c1ccc(Oc2ccccc2)cc1,
> 41.7 days,Stable,O=C(NCc1ccncc1)c1ccc(OCc2ccccc2)cc1,
> 41.7 days,,Cc1ccc(Oc2ccc(C(=O)NCc3cccnc3)cc2)cc1,
> 41.7 days,,Cc1ccc(Oc2ccc(C(=O)NCc3ccccc3)cc2)cc1,
> 41.7 days,,COc1cccc(CNC(=O)c2ccc(Oc3ccc(C)cc3)cc2)c1,
> 41.7 days,,Cc1ccc(Oc2ccc(C(=O)N(C)Cc3ccncc3)cc2)cc1,
> 41.7 days,,Cc1ccc(Oc2ccc(C(=O)NCCc3ccncc3)cc2)cc1,
> 41.7 days,,Cc1ccc(Oc2ccc(C(=O)NCCO)cc2)cc1,
> 41.7 days,Stable,CNC(=O)c1ccc(Oc2ccc(C)cc2)cc1,
> 41.7 days,Stable,COc1ccc(C(=O)NCc2ccncc2)cc1,
> 41.7 days,Stable,O=C(NCc1ccncc1)c1ccc(-c2ccccc2)cc1,
> 41.7 days,Stable,O=C(NCc1ccncc1)c1ccc(Oc2ccc([N+](=O)[O-])cc2)cc1,
> 41.7 days,Stable,COc1cc(Oc2ccc(C(=O)NCc3ccncc3)cc2)ccc1[N+](=O)[O-],
> 41.7 days,Stable,N#Cc1ccccc1Oc1ccc(C(=O)NCc2ccncc2)cc1,
> 41.7 days,Stable,CNC(=O)c1ccc(Oc2ccc(C(=O)NCc3ccncc3)cc2)cc1,
> 41.7 days,Stable,O=C(NCc1ccncc1)c1ccc(Oc2ccc(/C=C/C3=CN4CCC3CC4)cc2)cc1,
